The results in this text go back to ChEMBL document CHEMBL3627612, “Hirsutinolide Series Inhibit Stat3 Activity, Alter GCN1, MAP1B, Hsp105, G6PD, Vimentin, TrxR1, and Importin α-2 Expression, and Induce Antitumor Effects against Human Glioma” (J Med Chem, 2015).

As usually defined, the inhibition is the drop in the measured response relative to a control, in per cent. A word on the IC50: it is the point on the concentration scale where inhibition reaches its midpoint. A high value points to weaker potency in that assay.

Data set [1] is described as follows: Antiproliferative activity against human Glioma (G12) patient derived xenograft cells at 5 uM after 72 hrs by cyquant assay. Format: functional, Glioma cell.
The nature of data set [2]: Antiproliferative activity against human U251MG cells at 5 uM for 72 hrs by cyquant assay. Format: functional. As to conditions: U-251, 72 h. In a few lines:
(§1)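 CyQuant proliferation assay after 72 h compound exposure of cultured cells; relative viability normalized to DMSO-treated control; IC50 values derived. Glioma lines grown in RPMI or DMEM with 10% FBS and 1% nonessential amino acids.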

For data set [3], the system named is MDA-MB-231. Kind of data set: Antiproliferative activity against human MDA-MB-231 cells at 5 uM for 72 hrs by cyquant assay. The format is functional, cell-based.
Data set [4] has as its system SF-295. Description: Antiproliferative activity against human SF295 cells at 5 uM for 72 hrs by cyquant assay. The format is functional, cell-based.
The nature of data set [5]: Cytotoxicity against mouse NIH/3T3 cells at 5uM after 72 hrs by cyquant cells. Format: cell-based. As to conditions: nih3t3, 72 h. In short, it runs like this:
as §1

For data set [6], the system named is SF-295. Description: Anticlonogenic activity against human SF295 cells for 72 hrs by crystal-violet staining based assay. The format is functional, cell-based.
For a further data set, the system named is MCF7. Kind of data set: Anticlonogenic activity against human MCF7 cells for 72 hrs measured after 4 weeks by crystal-violet staining based assay. The format is functional, cell-based. In a few lines:
(§2)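 Single-cell seeding at 250 cells per well; cells treated once the next day for 72 h with 0–5 μM compound, then grown until large colonies were visible (NIH3T3 1 week, MDA-MB-231 and U251MG 2 weeks, MCF-7 4 weeks). Colonies stained with crystal violet for 4 h, imaged and counted.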

The nature of data set [7]: Cytotoxicity against mouse NIH/3T3 cells assessed as colony survival at 1 to 5 uM for 72 hrs measured after 1 week by crystal-violet staining based assay. The format is cell-based. The conditions noted are these: nih3t3, 5 µM. In short, it runs like this:
as §2

For the next data set, the system named is U-251. Kind of data set: Cytotoxicity against human U251MG cells at 2.5 to 5 uM after 19 hrs. Format: functional, cell-based.
Data set [8] addresses Signal transducer and activator of transcription 1/ 3 (Mus musculus) (UniProt P42227+P42225). Description: Inhibition of Stat1:Stat3 dimer DNA binding activity in EGF-stimulated mouse NIH3T3 nuclear extract expressing human EGFR assessed as residual activity at 5 uM preincubated for 30 mins followed by addition of radiolabeled probe hSIE for 30 mins by EMSA. Format: cell-free.

The target in data set [9] is Signal transducer and activator of transcription 3 (Mus musculus) (UniProt P42227). Kind of data set: Inhibition of Stat3 dimer DNA binding activity in EGF-stimulated mouse NIH3T3 nuclear extract expressing human EGFR assessed as residual activity at 5 uM preincubated for 30 mins followed by addition of radiolabeled probe hSIE for 30 mins by EMSA. (Mobility shift assays separate free from complexed probe on a gel.)
Signal transducer and activator of transcription 3 (Mus musculus), sequence (P42227 whole entry): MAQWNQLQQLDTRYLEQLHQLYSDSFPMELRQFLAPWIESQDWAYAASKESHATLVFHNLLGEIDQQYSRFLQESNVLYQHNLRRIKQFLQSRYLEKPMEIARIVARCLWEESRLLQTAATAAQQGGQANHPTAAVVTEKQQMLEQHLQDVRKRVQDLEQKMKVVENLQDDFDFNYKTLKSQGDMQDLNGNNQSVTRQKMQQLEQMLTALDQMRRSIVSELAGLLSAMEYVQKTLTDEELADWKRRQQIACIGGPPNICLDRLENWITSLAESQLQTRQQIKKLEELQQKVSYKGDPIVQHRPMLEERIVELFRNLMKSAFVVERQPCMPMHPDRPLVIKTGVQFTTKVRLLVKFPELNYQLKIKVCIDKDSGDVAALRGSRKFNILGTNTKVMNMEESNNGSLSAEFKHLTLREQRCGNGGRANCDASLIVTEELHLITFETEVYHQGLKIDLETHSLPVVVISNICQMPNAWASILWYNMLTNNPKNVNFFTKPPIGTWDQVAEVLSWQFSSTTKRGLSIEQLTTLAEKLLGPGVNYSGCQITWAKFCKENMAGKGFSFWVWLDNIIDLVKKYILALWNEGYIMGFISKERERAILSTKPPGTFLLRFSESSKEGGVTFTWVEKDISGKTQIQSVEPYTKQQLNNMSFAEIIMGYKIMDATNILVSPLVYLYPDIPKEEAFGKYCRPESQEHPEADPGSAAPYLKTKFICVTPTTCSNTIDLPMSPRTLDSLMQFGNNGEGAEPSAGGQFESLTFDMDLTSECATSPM

Data set [10] deals with T1, Signal transducer and activator of transcription 1 (Mus musculus) (UniProt P42225).
T1 sequence (whole entry): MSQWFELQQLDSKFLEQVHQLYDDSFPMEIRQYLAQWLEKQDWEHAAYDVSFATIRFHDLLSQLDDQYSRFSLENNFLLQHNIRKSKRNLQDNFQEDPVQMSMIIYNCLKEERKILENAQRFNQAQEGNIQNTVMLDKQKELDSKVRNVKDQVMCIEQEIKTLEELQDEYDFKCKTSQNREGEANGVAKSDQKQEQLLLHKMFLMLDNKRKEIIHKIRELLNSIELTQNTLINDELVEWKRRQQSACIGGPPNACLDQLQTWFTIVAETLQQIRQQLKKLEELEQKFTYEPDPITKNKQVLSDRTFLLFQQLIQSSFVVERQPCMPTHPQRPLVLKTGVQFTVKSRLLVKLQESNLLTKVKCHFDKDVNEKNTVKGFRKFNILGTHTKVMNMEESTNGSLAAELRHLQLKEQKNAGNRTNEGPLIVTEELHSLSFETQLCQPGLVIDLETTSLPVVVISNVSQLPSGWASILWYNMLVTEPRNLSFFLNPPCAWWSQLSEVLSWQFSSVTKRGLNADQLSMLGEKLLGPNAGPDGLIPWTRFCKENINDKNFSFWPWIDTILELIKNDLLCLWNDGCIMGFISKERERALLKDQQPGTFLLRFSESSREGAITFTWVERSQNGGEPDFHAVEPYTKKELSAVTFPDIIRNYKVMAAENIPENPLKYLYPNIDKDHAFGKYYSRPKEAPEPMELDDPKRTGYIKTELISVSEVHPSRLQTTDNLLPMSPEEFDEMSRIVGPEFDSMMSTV
Description: Inhibition of Stat1 dimer DNA binding activity in EGF-stimulated mouse NIH3T3 nuclear extract expressing human EGFR assessed as residual activity at 5 uM preincubated for 30 mins followed by addition of radiolabeled probe hSIE for 30 mins by EMSA.

For data set [11], the target named is T2, Signal transducer and activator of transcription 3 (Homo sapiens, UniProt P40763). Description: Inhibition of Stat3 dimer DNA binding activity in human U251MG cells nuclear extract at 5 uM by EMSA using radiolabeled probe hSIE. The format is cell-based. The conditions noted are these: U-251, TDE = time-dependent effect. In a few lines:
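Sub-confluent U251MG or U373MG cells treated with compound (5 μM for 0–24 h, or 0–5 μM for 1.5 h). Stat3:DNA bands scanned, quantified and plotted against concentration to derive IC50. Controls were 0.025% DMSO.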

The target in data set [12] is T2, Signal transducer and activator of transcription 3. Description: Inhibition of Stat3 activity in human glioma (G22) patient-derived mouse xenograft cells assessed as phosphorylated Stat3 level at 5 uM after 3 hrs by immunoblot analysis. In short, it runs like this: (§3)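 Cultured G22 glioma patient-derived mouse xenograft cells (DMEM, 5–10% heat-inactivated FBS) treated with 5 μM compound for 0–24 h. Whole-cell lysates immunoblotted for pStat3, Stat3, GAPDH.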

Data set [13] shares this target. Description: Inhibition of Stat3 activity in human glioma (G22) patient-derived mouse xenograft cells assessed as phosphorylated Stat3 level at 5 uM after 24 hrs by immunoblot analysis. In short, it runs like this: as §3
In general terms: In xenograft studies the graft and the host belong to different species.

The target of data set [14] is Mitogen-activated protein kinase 1 and 3 (ERK2 and ERK1) (Mus musculus) (UniProt P63085+Q63844). Description: Modulation of EGF-induced Erk1/2 phosphorylation in mouse NIH3T3 cells expressing human EGFR at 5 uM preincubated for 3 hrs followed by stimulation with 1 ug/ml EGF for 12 mins by immunoblot analysis. The format is cell-based. In short, it runs like this: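 NIH3T3/hEGFR fibroblasts pretreated with or without 5 μM compound for 3 h, then stimulated with 1 μg/ml EGF for 12 min. Whole-cell lysates of equal total protein immunoblotted for phospho and total Stat3, Stat1, Stat5, Erk1/2. Controls were 0.025% DMSO-treated cells. Representative of 2–4 independent determinations.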
Mitogen-activated protein kinase 1 and 3 (ERK2 and ERK1) (Mus musculus), sequence (P63085 whole entry, looked up): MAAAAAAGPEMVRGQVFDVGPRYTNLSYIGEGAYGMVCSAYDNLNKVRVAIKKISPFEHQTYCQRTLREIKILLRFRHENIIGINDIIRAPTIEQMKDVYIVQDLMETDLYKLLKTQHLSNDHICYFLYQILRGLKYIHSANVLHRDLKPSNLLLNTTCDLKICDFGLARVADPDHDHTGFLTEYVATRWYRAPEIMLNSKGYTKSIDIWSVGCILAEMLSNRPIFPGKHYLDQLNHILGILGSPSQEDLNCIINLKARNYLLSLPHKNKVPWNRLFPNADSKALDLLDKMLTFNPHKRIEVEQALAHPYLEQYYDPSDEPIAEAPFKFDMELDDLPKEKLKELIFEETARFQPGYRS
Mitogen-activated protein kinase 1 and 3 (ERK2 and ERK1) (Mus musculus), sequence (Q63844 whole entry, looked up): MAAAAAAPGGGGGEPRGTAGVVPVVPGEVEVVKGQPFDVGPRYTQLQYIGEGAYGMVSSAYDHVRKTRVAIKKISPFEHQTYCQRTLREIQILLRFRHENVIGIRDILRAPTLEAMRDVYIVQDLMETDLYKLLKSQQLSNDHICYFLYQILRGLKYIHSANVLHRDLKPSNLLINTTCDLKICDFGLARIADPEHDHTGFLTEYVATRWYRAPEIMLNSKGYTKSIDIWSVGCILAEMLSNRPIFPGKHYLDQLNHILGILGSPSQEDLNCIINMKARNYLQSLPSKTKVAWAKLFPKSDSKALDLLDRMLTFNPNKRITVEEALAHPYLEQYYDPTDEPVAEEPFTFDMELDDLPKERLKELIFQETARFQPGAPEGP

The target of data set [15] is Mitogen-activated protein kinase; ERK1/ERK2 (Homo sapiens) (UniProt P27361+P28482). Kind of data set: Modulation of Erk1/2 phosphorylation in human U251MG cells at 5 uM after 0.5 to 24 hrs by immunoblot analysis. The format is cell-based. The conditions noted are these: U-251. In a few lines: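 U251MG glioma cells (RPMI or DMEM, 10% FBS, 1% nonessential amino acids) treated with 5 μM compound for 0–24 h; 0.025% DMSO control. Whole-cell lysates of equal total protein immunoblotted for pErk1/2, Erk1/2, pJAK2 and JAK2 with β-actin or GAPDH loading controls. Representative of 2–4 independent determinations.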
Mitogen-activated protein kinase; ERK1/ERK2 (Homo sapiens), sequence (P27361 whole entry, looked up): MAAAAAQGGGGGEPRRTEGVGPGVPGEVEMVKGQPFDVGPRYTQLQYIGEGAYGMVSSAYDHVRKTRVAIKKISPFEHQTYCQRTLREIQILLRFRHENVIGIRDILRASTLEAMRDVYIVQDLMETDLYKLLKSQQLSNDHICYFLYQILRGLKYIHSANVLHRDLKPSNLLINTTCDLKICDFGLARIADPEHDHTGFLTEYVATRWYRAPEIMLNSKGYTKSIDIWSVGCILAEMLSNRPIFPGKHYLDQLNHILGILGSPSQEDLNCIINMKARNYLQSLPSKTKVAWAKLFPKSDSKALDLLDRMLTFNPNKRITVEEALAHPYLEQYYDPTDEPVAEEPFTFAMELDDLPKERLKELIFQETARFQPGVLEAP
Mitogen-activated protein kinase; ERK1/ERK2 (Homo sapiens), sequence (P28482 whole entry, looked up): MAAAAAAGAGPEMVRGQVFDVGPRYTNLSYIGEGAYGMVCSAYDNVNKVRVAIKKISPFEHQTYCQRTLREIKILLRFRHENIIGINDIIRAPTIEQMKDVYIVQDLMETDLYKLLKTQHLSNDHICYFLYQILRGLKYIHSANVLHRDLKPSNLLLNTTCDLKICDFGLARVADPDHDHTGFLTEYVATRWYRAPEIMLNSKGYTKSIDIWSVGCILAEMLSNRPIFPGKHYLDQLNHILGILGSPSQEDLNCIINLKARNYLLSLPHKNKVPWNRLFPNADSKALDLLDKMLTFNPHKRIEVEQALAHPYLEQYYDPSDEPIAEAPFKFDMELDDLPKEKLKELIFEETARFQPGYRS
Background: A western blot detects proteins with antibodies after separation by electrophoresis.

Data set [16] concerns MDA-MB-231. Description: Antiproliferative activity against human MDA-MB-231 cells for 72 hrs by cyquant assay. The format is functional, cell-based. The conditions noted are these: MDA-MB-231, 72 h. In a few lines:
as §1

The nature of data set [17]: Antiproliferative activity against human U373MG cells for 72 hrs by cyquant assay. Format: functional, cell-based, U-373MG ATCC. The conditions noted are these: U373 MG. In a few lines:
as §1

The nature of data set [18]: Antiproliferative activity against human SF295 cells for 72 hrs by cyquant assay. The format is functional, cell-based. The conditions noted are these: SF-295, 72 h. In a few lines:
as §1

Activity calls are given as the source filed them. No cut-off for these calls is given here.

T2 sequence (P40763 whole entry): as the sequence (P42227 whole entry) above, with D760E counted along it

As for `C/C=C(\C)C(=O)OCC1=C2/C(=C\[C@@]3(C)CC[C@](O)(O3)[C@H](C)C[C@@H]2O)OC1=O`, in data set [1], the “inhibition (INH)” value came to 25%. In addition, testing at 5 µM in [2] gave an inhibition of 90%. Also, the inhibition result (in the data set with MDA-MB-231 [3]; in the data set on SF-295 [4]; in data set [12]) was “Active” throughout. For the same compound, the Activity entry in data set [5] is “Non-toxic”; with SF-295 [6] it was “Dose-dependent effect”; in the data set on MCF7, “Dose-dependent effect”; in data set [7], “Toxic”; in data set [8], 18%; in data set [9], 8%. For the same compound, in data set [10], the Activity is 36%. The result (in the data set on U-251; in data set [15]) was inactive. Also, in data set [11], the inhibition entry is “tde”. Besides, the inhibition entry in [13] and in data set [14] was “inactive” throughout. Further, the IC50 in the data set with MDA-MB-231 [16] stood at 6.5 µM; in data set [17], 6.5 µM; in data set [18], 9.6 µM.
On to `C/C=C(\C)C(=O)O[C@H]1C[C@@H](C)[C@]2(O)CC[C@](C)(/C=C3/OC(=O)C(COC(C)=O)=C31)O2`, for which the “inhibition (INH)” value in data set [1] stood at 25%. In data set [2], this compound came in with an inhibition at 5 µM of 90%. Also, the inhibition entry (in the data set on MDA-MB-231 [3]; with SF-295 [4]; in data set [12]) was “Active” in each case. Also, the Activity result is “Toxic” in data set [5]; “Dose-dependent effect” in the data set with SF-295 [6]; “Dose-dependent effect” in the data set with MCF7; “Toxic” in [7]; 67% in [8]; 49% in data set [9]. Moreover, the Activity in [10] was found to be 68%. The outcome (in the data set with U-251; in [15]) was inactive. Also, the inhibition result in [11] was “tde”. For the same compound, the inhibition entry in data set [13] and in data set [14] was “inactive” in each case. Moreover, the figures for the IC50 (in the data set on MDA-MB-231 [16]; in data set [17]; in data set [18]) were 1.8 µM, 3.5 µM and 7.5 µM, respectively.
Consider `C/C=C(\C)C(=O)O[C@H]1C[C@@H](C)[C@]2(OC)CC[C@](C)(/C=C3/OC(=O)C(COC(C)=O)=C31)O2`, for which the “inhibition (INH)” value in data set [1] was 25%. Besides, 5 µM produced 90% inhibition in data set [2]. In addition, the inhibition result (in the data set with MDA-MB-231 [3]; in data set [12]) was “Active” in each case. The inhibition result (in the data set on SF-295 [4]; in [13]; in [14]) was “inactive” throughout. Besides, the Activity entry is “Toxic” in [5]; “Dose-dependent effect” in the data set on SF-295 [6]; “Dose-dependent effect” with MCF7; “Toxic” in data set [7]; 42% in data set [8]; 31% in [9]. Moreover, in data set [10], the Activity worked out at 49%. Also, the result (in the data set with U-251; in [15]) was inactive. In data set [11], the inhibition result is “tde”. In addition, the IC50 in the data set on MDA-MB-231 [16] stood at 6.6 µM; in data set [17] it was 6.6 µM; in data set [18], 8.2 µM.
